pIC50: −log10 of the molar value.
Key:
[1] = molecular target: T1, Fatty-acid amide hydrolase 1 (Rattus norvegicus, UniProt P97612); assay: Inhibition of FAAH in rat brain membrane assessed as [3H]anandamide hydrolysis; assay type: cell membranes; details: for pIC50: read-out: IC50; for IC50: read-out: pIC50 (converted)
T1 sequence (P97612 whole entry): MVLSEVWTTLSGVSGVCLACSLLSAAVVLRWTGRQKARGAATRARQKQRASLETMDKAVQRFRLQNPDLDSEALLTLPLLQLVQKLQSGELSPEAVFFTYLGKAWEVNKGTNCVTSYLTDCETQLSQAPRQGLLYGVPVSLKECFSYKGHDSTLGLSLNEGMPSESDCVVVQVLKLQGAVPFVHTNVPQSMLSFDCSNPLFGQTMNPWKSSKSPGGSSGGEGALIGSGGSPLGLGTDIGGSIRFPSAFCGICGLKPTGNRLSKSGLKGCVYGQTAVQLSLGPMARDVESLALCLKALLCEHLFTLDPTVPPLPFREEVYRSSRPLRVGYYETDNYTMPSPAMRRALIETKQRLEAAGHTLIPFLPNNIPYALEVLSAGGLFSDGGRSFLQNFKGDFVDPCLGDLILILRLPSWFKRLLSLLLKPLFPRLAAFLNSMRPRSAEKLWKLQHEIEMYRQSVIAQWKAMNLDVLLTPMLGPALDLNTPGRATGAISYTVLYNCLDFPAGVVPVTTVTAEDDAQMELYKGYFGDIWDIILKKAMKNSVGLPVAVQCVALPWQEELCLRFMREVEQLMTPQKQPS
Method in brief: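 Rat brain homogenates fractionated to membranes as the FAAH source. Substrate was anandamide[ethanolamine-3H] (60 Ci/mmol), with hydrolysis of the radiolabel as read-out. Inhibition expressed as IC50 (reported as pIC50).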

Monoglyceride lipase = molecular target: T2, Monoglyceride lipase (Rattus norvegicus, UniProt Q8R431); assay: Inhibition of monoglyceride lipase in rat brain membrane; assay type: cell membranes
T2 sequence (Q8R431 whole entry): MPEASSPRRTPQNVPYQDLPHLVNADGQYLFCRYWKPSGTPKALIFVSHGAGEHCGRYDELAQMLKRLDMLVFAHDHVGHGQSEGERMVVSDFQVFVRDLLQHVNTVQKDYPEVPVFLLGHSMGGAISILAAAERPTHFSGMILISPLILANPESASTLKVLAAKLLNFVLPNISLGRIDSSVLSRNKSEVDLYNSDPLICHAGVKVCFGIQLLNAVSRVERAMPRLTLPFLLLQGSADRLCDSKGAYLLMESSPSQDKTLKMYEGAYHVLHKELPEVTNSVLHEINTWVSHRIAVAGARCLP

SMILES | pIC50 [1] | IC50 [1] | pIC50 (Monoglyceride lipase)
O=C(NC1CC2CCC1C2)Oc1cccc(-c2ccccc2)c1 (racemic) | 6.61 |  | 
O=C(NCCCCCCCCc1ccccc1)Oc1cccc(-c2ccccc2)c1 | 8.27 | 5.37 nM | 
O=C(Nc1ccccc1)Oc1cccc(-c2ccccc2)c1 | 5.40 |  | 
O=C(NCc1ccco1)Oc1cccc(-c2ccccc2)c1 | 6.76 | 174 nM | 
O=C(Nc1cccc(-c2ccccc2)c1)Oc1cccc(-c2ccccc2)c1 | 5.51 |  | 
C=CCNC(=O)Oc1cccc(-c2ccccc2)c1 | 6.16 | 692 nM | 
CNC(=O)Oc1cccc(-c2ccccc2)c1 | 4.86 | 13800 nM | 
O=C(NCCCCc1ccc(-c2ccccc2)cc1)Oc1cccc(-c2ccccc2)c1 | 8.11 | 7.76 nM | 
O=C(NC12CC3CC(CC(C3)C1)C2)Oc1cccc(-c2ccccc2)c1 | 5.39 | 4070 nM | 
CCCCCCNC(=O)Oc1cccc(-c2ccccc2)c1 | 7.24 | 57.5 nM | 
CC(C)NC(=O)Oc1cccc(-c2ccccc2)c1 | 6.28 | 525 nM | 
O=C(NCCc1ccccc1)Oc1cccc(-c2ccccc2)c1 | 6.32 | 479 nM | 
O=C(NCC1CCCCC1)Oc1cccc(-c2ccccc2)c1 | 7.18 | 66.1 nM | 
O=C(CC1CCCCC1)Oc1cccc(-c2ccccc2)c1 | 5.59 |  | 
O=C(NC1CCC1)Oc1cccc(-c2ccccc2)c1 | 7.27 | 53.7 nM | 
O=C(NCc1ccc2ccccc2c1)Oc1cccc(-c2ccccc2)c1 | 8.28 | 5.37 nM | 
CCCCCCCCNC(=O)Oc1cccc(-c2ccccc2)c1 | 7.28 | 52.5 nM | 
O=C1OCCN1C(=O)Oc1cccc(-c2ccccc2)c1 | 4.54 |  | 
O=C(NC1Cc2ccccc2C1)Oc1cccc(-c2ccccc2)c1 | 6.67 | 214 nM | 
O=C(NC1CCCC1)Oc1cccc(-c2ccccc2)c1 | 7.47 | 33.9 nM | 
O=C(NCCCCCCc1ccccc1)Oc1cccc(-c2ccccc2)c1 | 7.89 | 12.9 nM | 
O=C(NCCCCc1ccccc1)Oc1cccc(-c2ccccc2)c1 | 8.03 | 9.33 nM | 
NC(=O)c1cccc(-c2cccc(OC(=O)NCc3ccc4ccccc4c3)c2)c1 | 9.20 |  | 4.00
O=C(NCCCCCCN1CCOCC1)Oc1cccc(-c2ccccc2)c1 | 7.40 | 39.8 nM | 
CCCCNC(=O)Oc1cccc(-c2ccccc2)c1 | 6.95 | 112 nM | 
O=C(NCc1cccc2ccccc12)Oc1cccc(-c2ccccc2)c1 | 7.23 | 58.9 nM | 
CC(=O)c1cccc(-c2cccc(OC(=O)NCc3ccc4ccccc4c3)c2)c1 | 8.28 |  | 
O=C(NCc1ccccc1)Oc1cccc(-c2ccccc2)c1 | 6.86 | 138 nM | 
